Series [1] in a line: melting temperature; fluorescence melt of hairpins on a sequencing array, two-state fit, raised by 9.35 °C to match UV melts. The note with it: sodium 0.088 M. The gist of the method: (§1)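 Hairpins were imaged by Cy3 fluorescence on a sequenced MiSeq flow cell with annealed Cy3 and quencher oligos, in 50 mM Na-HEPES pH 8.0, 25 mM NaCl, in 2.5 °C steps up to 60 °C. Bootstrapped two-state fits of normalised signals gave melting temperature and folding enthalpy. Four replicates were combined by inverse variance, and fitted temperatures were raised by 9.35 °C to match UV melts.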

The nature of series [2]: folding enthalpy; higher = less favourable; fluorescence melt of hairpins on a sequencing array, two-state fit. The note with it: sodium 0.088 M. The gist of the method:
as §1

As to GTTCTCGAAAGAGTGAAC ((((((....)))..))), the Tm in series [1] stood at 29.4 °C. Moreover, the folding enthalpy in series [2] is -14.7 kcal/mol.
The like results for GTTCTCGGAAACAAGAAC (((((.(....).))))) were, in that order, 33.9 °C and -14.8 kcal/mol.
The corresponding values for GTTCTCGGAAACGAAAAC (((.(((....))).))) are 29.3 °C and -20 kcal/mol.
The corresponding values for GTTCTCGGAAACGGGAAC ((((.((....)).)))) are 51 °C and -41.3 kcal/mol.
On to GTTCTGCGAAAGCAAAAC (((.(((....))).))), for which the Tm in series [1] amounted to 38.4 °C. In series [2], the folding enthalpy is -16.7 kcal/mol.
The corresponding values for GTTCTGGGAAACTGGAAC ((((..(....)..)))) are 34.8 °C and -31.9 kcal/mol.
The corresponding values for GTTCTTCGAAAGAAAAAC (((.(((....))).))) are 25.4 °C and -12.6 kcal/mol.
Take GTTGAACGAAAGTTAAAC (((.(((....))).))): in series [1], the Tm amounted to 41.2 °C. For the same sequence, the folding enthalpy in series [2] was -26.9 kcal/mol.
The corresponding values for GTTGAAGCGAAAGCTAAC (((..(((....)))))) are 34.3 °C and -13.5 kcal/mol.
The like results for GTTGACGAAAGTCAAAC ((((((....))).))) were, in that order, 51.3 °C and -13.9 kcal/mol.
The corresponding values for GTTGACGAAAGTCCGAAC ((((((....)))..))) are 29 °C and -10.6 kcal/mol.
For GTTGACGAAAGTCGAAAC ((((((....)))..))), the Tm in series [1] was found to be 30.9 °C. Besides, the folding enthalpy in series [2] was -12 kcal/mol.
Consider GTTGACGAAAGTCGTAAC ((((((....)))..))), for which the Tm in series [1] turned out to be 32.9 °C. In series [2], the folding enthalpy was -11.1 kcal/mol.
Take GTTGACGAAAGTCTAAC ((((((....))).))): in series [1], the Tm was 39.7 °C. Also, the folding enthalpy in series [2] is -14.7 kcal/mol.
The like results for GTTGACGGAAACGTTGAC ((..(((....)))..)) were, in that order, 37.5 °C and -25.4 kcal/mol.
The like results for GTTGAGAAATCAAC (((((....))))) were, in that order, 42.2 °C and -19.9 kcal/mol.
The like results for GTTGAGGGAAACCTCAGC (.(((((....))))).) were, in that order, 46.3 °C and -25.4 kcal/mol.
Take GTTGATCGAAAGATGAAC (((.(((....))).))): in series [1], the Tm turned out to be 37.1 °C. The folding enthalpy in series [2] was -24.1 kcal/mol.
The like results for GTTGCAGGAAACCACAAC ((((..(....)..)))) were, in that order, 27.4 °C and -18.2 kcal/mol.
The corresponding values for GTTGCCGAAAGGCCAAC ((((((....))).))) are 47.3 °C and -14.4 kcal/mol.
The like results for GTTGCCGAAAGGCTAAAC ((((((....)))..))) were, in that order, 34.5 °C and -9.35 kcal/mol.
On to GTTGCCGGAAACGGTAAC (((.(((....))).))), for which the Tm in series [1] came to 54.4 °C. Besides, the folding enthalpy in series [2] is -33.3 kcal/mol.
The like results for GTTGCGGGAAACCACAAC ((((.((....)).)))) were, in that order, 46.1 °C and -38.2 kcal/mol.
The like results for GTTGCGGGAAACCGTAAC (((.(((....))).))) were, in that order, 51.2 °C and -34.3 kcal/mol.
The like results for GTTGCTCCGAAAGGAAAC (((..(((....)))))) were, in that order, 28.1 °C and -10 kcal/mol.
As to GTTGCTCGAAAGAGAAC (((.(((....)))))), in series [1], the Tm was 34.4 °C. For the same sequence, the folding enthalpy in series [2] was -20.2 kcal/mol.
The corresponding values for GTTGGAACGAAAGTTAAC (((..(((....)))))) are 29.6 °C and -14.5 kcal/mol.
Turning to GTTGGAGGAAACTTCAGC (.((.((....)).)).), in series [1], the Tm was 30.5 °C. Also, the folding enthalpy in series [2] was -12.7 kcal/mol.
The corresponding values for GTTGGCACGAAAGTGAAC (((..(((....)))))) are 38.8 °C and -20.6 kcal/mol.
The like results for GTTGGCGAAAGCCAAAAC ((((((....)))..))) were, in that order, 41.5 °C and -10.5 kcal/mol.
The like results for GTTGGCGAAAGCCAAAC ((((((....))).))) were, in that order, 56.2 °C and -11.6 kcal/mol.
Take GTTGGCGAAAGCCACAAC ((((((....)))..))): the Tm in series [1] worked out at 33.8 °C. In addition, the folding enthalpy in series [2] was -8.33 kcal/mol.
The like results for GTTGGCGAAAGCCCCAAC ((((((....)))..))) were, in that order, 22.5 °C and -6.64 kcal/mol.
For the sequence GTTGGCGAAAGCCGCAAC ((((((....)))..))), the Tm in series [1] is 26.3 °C. Further, the folding enthalpy in series [2] was -9.16 kcal/mol.
As to GTTGGCGAAAGCCTAAAC ((((((....)))..))), the Tm in series [1] amounted to 30.7 °C. Besides, in series [2], the folding enthalpy was -8.68 kcal/mol.
The like results for GTTGGCGAAAGCCTAAC ((((((....))).))) were, in that order, 43.4 °C and -12.8 kcal/mol.

These data come from the array DNA melting data of Ke et al. (doi:10.1101/2024.01.08.574731).
